System: U2OS
Assay: Multiplex assay against U2OS
Format: toxicity, cell-based
Conditions: human
Outline: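 Live cells carried four stains from seeding: Hoechst33342, BioTracker Green Microtubule Cytoskeleton Dye, MitoTracker Red and Annexin V Alexa Fluor 680. They were imaged on a CQ1 microscope at 37°C and 5% CO2 after compound addition. Using CellPathfinder machine-learning gating, cells were split into Hoechst high-intensity objects or normal cells, normal cells into healthy, pyknosed or fragmented nuclei, and pyknosed cells into mitotic or apoptotic; tubulin, mitochondrial-mass and membrane-permeability phenotypes are per cents of healthy-nucleus cells.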

[1] = 12 h, 1 µM, compound concentration 1 uM, replicate 1
[2] = 12 h, 1 µM, compound concentration 1 uM, replicate 2
[3] = 12 h, 10 µM, compound concentration 10 uM, replicate 1
[4] = 12 h, 10 µM, compound concentration 10 uM, replicate 2
[5] = 24 h, 1 µM, compound concentration 1 uM, replicate 1
[6] = 24 h, 1 µM, compound concentration 1 uM, replicate 2
[7] = 24 h, 10 µM, compound concentration 10 uM, replicate 1
[8] = 24 h, 10 µM, compound concentration 10 uM, replicate 2
[9] = 48 h, 1 µM, compound concentration 1 uM, replicate 1
[10] = 48 h, 1 µM, compound concentration 1 uM, replicate 2
[11] = 48 h, 10 µM, compound concentration 10 uM, replicate 1
[12] = 48 h, 10 µM, compound concentration 10 uM, replicate 2

CNc1nc(NCc2ccc(NS(C)(=O)=O)cc2Cl)cc(-c2ccccn2)n1
Population Apoptotic (%) [1]: 35%
Population Fragmented Nuclei (%) [1]: 12%
Population Healthy Nuclei (%) [1]: 70%
Population Hoechst High Intensity Objects (%) [1]: 10%
Population Membrane Permeable-Phenotype (%) [1]: 7%
Population Mitochondria Different-Phenotype (%) [1]: 12%
Population Mitotic Cells (%) [1]: 64%
Population Normal (%) [1]: 89%
Population Pyknosed Nuclei (%) [1]: 17%
Population Tubulin-Different-Phenotype (%) [1]: 19%
Total Cell Count [1]: 121
Population Apoptotic (%) [2]: 33%
Population Fragmented Nuclei (%) [2]: 11%
Population Healthy Nuclei (%) [2]: 82%
Population Hoechst High Intensity Objects (%) [2]: 8%
Population Membrane Permeable-Phenotype (%) [2]: 0%
Population Mitochondria Different-Phenotype (%) [2]: 9%
Population Mitotic Cells (%) [2]: 66%
Population Normal (%) [2]: 91%
Population Pyknosed Nuclei (%) [2]: 5%
Population Tubulin-Different-Phenotype (%) [2]: 11%
Total Cell Count [2]: 61
Population Apoptotic (%) [3]: 61%
Population Fragmented Nuclei (%) [3]: 13%
Population Healthy Nuclei (%) [3]: 75%
Population Hoechst High Intensity Objects (%) [3]: 10%
Population Membrane Permeable-Phenotype (%) [3]: 5%
Population Mitochondria Different-Phenotype (%) [3]: 29%
Population Mitotic Cells (%) [3]: 38%
Population Normal (%) [3]: 89%
Population Tubulin-Different-Phenotype (%) [3]: 37%
Total Cell Count [3]: 91
Population Apoptotic (%) [4]: 57%
Population Fragmented Nuclei (%) [4]: 6%
Population Healthy Nuclei (%) [4]: 81%
Population Hoechst High Intensity Objects (%) [4]: 9%
Population Membrane Permeable-Phenotype (%) [4]: 12%
Population Mitochondria Different-Phenotype (%) [4]: 32%
Population Mitotic Cells (%) [4]: 42%
Population Normal (%) [4]: 90%
Population Pyknosed Nuclei (%) [4]: 11%
Population Tubulin-Different-Phenotype (%) [4]: 30%
Total Cell Count [4]: 56
Population Apoptotic (%) [5]: 50%
Population Fragmented Nuclei (%) [5]: 9%
Population Healthy Nuclei (%) [5]: 78%
Population Hoechst High Intensity Objects (%) [5]: 8%
Population Membrane Permeable-Phenotype (%) [5]: 3%
Population Mitochondria Different-Phenotype (%) [5]: 17%
Population Mitotic Cells (%) [5]: 50%
Population Normal (%) [5]: 91%
Population Pyknosed Nuclei (%) [5]: 11%
Population Tubulin-Different-Phenotype (%) [5]: 19%
Total Cell Count [5]: 125
Population Apoptotic (%) [6]: 25%
Population Fragmented Nuclei (%) [6]: 8%
Population Healthy Nuclei (%) [6]: 85%
Population Hoechst High Intensity Objects (%) [6]: 1%
Population Membrane Permeable-Phenotype (%) [6]: 0%
Population Mitochondria Different-Phenotype (%) [6]: 11%
Population Mitotic Cells (%) [6]: 75%
Population Normal (%) [6]: 98%
Population Pyknosed Nuclei (%) [6]: 5%
Population Tubulin-Different-Phenotype (%) [6]: 11%
Total Cell Count [6]: 67
Population Apoptotic (%) [7]: 52%
Population Fragmented Nuclei (%) [7]: 18%
Population Healthy Nuclei (%) [7]: 67%
Population Hoechst High Intensity Objects (%) [7]: 8%
Population Membrane Permeable-Phenotype (%) [7]: 6%
Population Mitochondria Different-Phenotype (%) [7]: 23%
Population Mitotic Cells (%) [7]: 47%
Population Normal (%) [7]: 91%
Population Pyknosed Nuclei (%) [7]: 14%
Population Tubulin-Different-Phenotype (%) [7]: 29%
Total Cell Count [7]: 113
Population Apoptotic (%) [8]: 50%
Population Fragmented Nuclei (%) [8]: 20%
Population Healthy Nuclei (%) [8]: 66%
Population Hoechst High Intensity Objects (%) [8]: 10%
Population Membrane Permeable-Phenotype (%) [8]: 4%
Population Mitochondria Different-Phenotype (%) [8]: 26%
Population Mitotic Cells (%) [8]: 50%
Population Normal (%) [8]: 89%
Population Pyknosed Nuclei (%) [8]: 12%
Population Tubulin-Different-Phenotype (%) [8]: 17%
Total Cell Count [8]: 71
Population Apoptotic (%) [9]: 41%
Population Fragmented Nuclei (%) [9]: 12%
Population Healthy Nuclei (%) [9]: 76%
Population Hoechst High Intensity Objects (%) [9]: 7%
Population Membrane Permeable-Phenotype (%) [9]: 0%
Population Mitochondria Different-Phenotype (%) [9]: 21%
Population Mitotic Cells (%) [9]: 58%
Population Normal (%) [9]: 92%
Population Pyknosed Nuclei (%) [9]: 11%
Population Tubulin-Different-Phenotype (%) [9]: 21%
Total Cell Count [9]: 114
Population Apoptotic (%) [10]: 0%
Population Fragmented Nuclei (%) [10]: 6%
Population Healthy Nuclei (%) [10]: 90%
Population Hoechst High Intensity Objects (%) [10]: 3%
Population Membrane Permeable-Phenotype (%) [10]: 2%
Population Mitochondria Different-Phenotype (%) [10]: 19%
Population Mitotic Cells (%) [10]: 100%
Population Normal (%) [10]: 96%
Population Pyknosed Nuclei (%) [10]: 3%
Population Tubulin-Different-Phenotype (%) [10]: 15%
Total Cell Count [10]: 71
Population Apoptotic (%) [11]: 64%
Population Healthy Nuclei (%) [11]: 53%
Population Hoechst High Intensity Objects (%) [11]: 8%
Population Membrane Permeable-Phenotype (%) [11]: 7%
Population Mitochondria Different-Phenotype (%) [11]: 28%
Population Mitotic Cells (%) [11]: 35%
Population Normal (%) [11]: 91%
Population Pyknosed Nuclei (%) [11]: 25%
Population Tubulin-Different-Phenotype (%) [11]: 10%
Total Cell Count [11]: 165
Population Apoptotic (%) [12]: 44%
Population Fragmented Nuclei (%) [12]: 21%
Population Healthy Nuclei (%) [12]: 51%
Population Hoechst High Intensity Objects (%) [12]: 13%
Population Membrane Permeable-Phenotype (%) [12]: 20%
Population Mitochondria Different-Phenotype (%) [12]: 41%
Population Mitotic Cells (%) [12]: 55%
Population Normal (%) [12]: 86%
Population Pyknosed Nuclei (%) [12]: 27%
Population Tubulin-Different-Phenotype (%) [12]: 23%
Total Cell Count [12]: 124

— ChEMBL document CHEMBL4689842, “EUbOPEN Chemogenomics Library wave 1” (2021)
